Results collected from several papers.
Compare with care: the assays were run in different laboratories.
Read-out: cell growth or viability

COc1cc2c3c(n(CCCn4ccnc4)c(=O)c2cc1OC)-c1nc2c(cc1C3=O)OCO2 — IC50 (KMS-27; MTS; 72 h): 238 nM
C=C(F)C(=O)N1CCN(c2nc(OC[C@@H]3CCCN3C)nc3c2CCN(c2cccc4cccc(Cl)c24)C3)C[C@@H]1CC#N — IC50 (SW837; ATP luminescence): 86.2 nM
COc1cc2c3c(n(CCCN4CCOCC4)c(=O)c2cc1OC)-c1nc2c(cc1C3=O)OCO2 — IC50 (KMS-27; MTS; 72 h): 530 nM
Nc1ccc(/C=C/C(=O)N2CCc3c(oc4c(-c5ccc(F)cc5)cc(-c5ncc(C(=O)N6CCC(F)(F)CC6)cn5)cc34)C2)cn1 — IC50 (MIA PaCa-2; CCK-8; 72 h): 4460 nM
C=CC(=O)N1CCN(c2nc(=O)n(-c3c(C)ccnc3C(C)C)c3nc(-c4c(O)cccc4F)c(F)cc23)[C@@H](C)C1 — IC50 (MIA PaCa-2; ATP luminescence): 23.5 nM
COc1ccc(-c2cc(C(=O)Nc3ccccc3)c3cc(-c4cccs4)ccc3n2)cc1 — IC50 (MIA PaCa-2; MTT; 48 h): > 50000 nM
COc1cc([C@@H]2c3cc4c(cc3[C@@H](O[C@@H]3O[C@@H]5CO[C@@H](C)O[C@H]5[C@H](O)[C@H]3O)[C@H]3COC(=O)[C@H]23)OCO4)cc(OC)c1O — IC50 (T47D; MTT; 48 h): 79000 nM
O=C(Nc1ccccc1)c1cc(-c2ccccc2)nc2ccc(-c3ccccc3)cc12 — IC50 (MIA PaCa-2; MTT; 48 h): > 50000 nM
CCNCCCn1c2c(c3cc(OC)c(OC)cc3c1=O)C(=O)c1cc3c(nc1-2)OCO3 — IC50 (MOLT-4; MTS; 72 h): 13 nM
COc1ccc(-c2cc(C(=O)Nc3ccccc3)c3cc(-c4cnc(Cl)c(C)c4)ccc3n2)cc1 — IC50 (MIA PaCa-2; MTT; 48 h): > 50000 nM
CN1CCC(NC(=O)c2ccc(-c3cc(C4CC4)c4oc5c(c4c3)CCN(C(=O)/C=C/c3ccc(N)nc3)C5)nn2)C(F)(F)C1 (stereo not shown) — IC50 (MIA PaCa-2; CCK-8; 72 h): 1900 nM
Cc1sc2c(c1C)C(c1ccc(Cl)cc1)=N[C@@H](CC(=O)NCCCCCCCCNC(=O)COc1cccc3c1C(=O)N(C1CCC(=O)NC1=O)C3=O)c1nnc(C)n1-2 (stereo partly shown) — IC50 (MOLT-4; ATP luminescence): 23 nM
Nc1ccc(/C=C/C(=O)N2CCc3c(oc4c(-c5ccc(F)cc5)cc(-c5ccc(C(=O)N6CCC(F)(F)CC6)nn5)cc34)C2)cn1 — IC50 (MIA PaCa-2; CCK-8; 72 h): 230 nM
COc1ccc(-c2cc(C(=O)Nc3ccccc3)c3cc(-c4cc(C)ccc4F)ccc3n2)cc1 — IC50 (MIA PaCa-2; MTT; 48 h): > 50000 nM
COc1cc2c3c(n(CCCNCCO)c(=O)c2cc1OC)-c1nc2c(cc1C3=O)OCO2 — IC50 (KMS-27; MTS; 72 h): 141 nM
COc1ccc(-c2cc(C(=O)Nc3ccccc3)c3cc(-c4cc(Cl)ccc4F)ccc3n2)cc1 — IC50 (MIA PaCa-2; MTT; 48 h): > 50000 nM
COc1cc2c3c(n(CCCNC(C)C)c(=O)c2cc1OC)-c1nc2c(cc1C3=O)OCO2 — IC50 (KMS-27; MTS; 72 h): 206 nM
COc1ccc(F)cc1-c1ccc2nc(-c3ccc(F)cc3)cc(C(=O)Nc3ccccc3)c2c1 — IC50 (MIA PaCa-2; MTT; 48 h): > 50000 nM
C[C@H](CCC(=O)O)[C@H]1CC[C@H]2[C@@H]3CC[C@@H]4C[C@H](O)CC[C@]4(C)[C@H]3CC[C@]12C — IC50 (LNCaP; MTT; 72 h): 66000 nM
